Kir21 inh – Kir2.1 (mouse) channel inhibition; AID 1672; HEK293-Kir2.1, FluxOR thallium flux fluorescence; hits give low values; P35561; 310,000 compounds, 0.85% hits; B-score at 10 µM;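 active means fluorescence ratio B-score at or below minus 3 SD of library scores, with starting-brightness B-score within 2 SD, cut at about -4.2 in these data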;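 further: channel flux triggered by added potassium and thallium sulfate stimulus; B-score of peak minus minimum fluorescence over baseline after thallium stimulus; more negative B-score means stronger Kir2.1 block with less thallium influx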
Target sequence (P35561 whole entry, looked up): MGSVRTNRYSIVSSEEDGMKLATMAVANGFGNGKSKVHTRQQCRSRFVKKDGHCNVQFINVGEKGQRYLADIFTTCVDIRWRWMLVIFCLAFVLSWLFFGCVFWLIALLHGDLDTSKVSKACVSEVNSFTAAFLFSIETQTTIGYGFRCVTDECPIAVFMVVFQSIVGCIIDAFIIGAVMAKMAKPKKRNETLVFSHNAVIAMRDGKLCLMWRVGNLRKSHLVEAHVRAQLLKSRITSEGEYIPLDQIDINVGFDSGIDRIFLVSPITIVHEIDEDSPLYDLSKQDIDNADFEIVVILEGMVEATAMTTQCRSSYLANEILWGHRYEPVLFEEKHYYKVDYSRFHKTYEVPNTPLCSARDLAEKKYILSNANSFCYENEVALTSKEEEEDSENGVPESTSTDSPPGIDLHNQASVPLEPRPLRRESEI
SR-BI DiI inh – inhibitors of mouse SR-BI mediated HDL lipid uptake. Q61009. ldlA[mSR-BI] CHO cells, DiI-HDL uptake fluorescence, 3 h. inhibition, % at 12.5 µM. 320,000 compounds, 0.96% hits. AID 488896;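 active means mean replicate inhibition of at least 70% and a set share of replicates each scoring 70 or more; inconclusive means meets just one of the two criteria; inactive means fails both criteria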
DNA FID counter – displaces DNA intercalator in HCV helicase counter-screen; AID 1845; DNA fluorescent intercalator displacement, fluorescence; inhibition, % at 7.9 µM; 290,000 compounds, 0.17% hits; in the data active means inhibition above about 37%;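 further: higher means more ethidium bromide displaced from hairpin DNA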
TMEM16A act – activators or potentiators of mouse TMEM16A chloride channel | Q8BHY3 | HEK293 TMEM16A/YFP-H148Q/I152L, iodide quench fluorescence; hits give low values | B-score at 10 µM | 340,000 compounds, 0.3% hits;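 active means fluorescence-ratio B-score plate-corrected deviation score at least 3 library SD below zero, with starting fluorescence score within 5 deviations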;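 further: channel opened by trigger with iodide after compound preincubation; score built on the fluorescence ratio of max minus min over baseline; more negative score means more quench and so TMEM16A activation or potentiation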
ANO1 block – mouse TMEM16A channel inhibition, primary screen; normalized B-score (activity score, 25-100; higher = stronger inhibition) at 10 µM; HEK293 TMEM16A/YFP iodide influx fluorescence, ionomycin; Q8BHY3; 310,000 compounds, 1.2% hits; AID 588511;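 active means ratio plate-corrected score three or more library SD toward inhibition, starting fluorescence score within five deviations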;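 further: score derived from kinetic fluorescence span divided by baseline fluorescence per well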
SR-BI DiI-HDL act – activators of SR-BI mediated HDL lipid uptake. CHO ldlA[mSR-BI] cells, DiI-HDL uptake fluorescence, 3 h; 100 = double the neutral-control signal. activation, % at 12.5 µM. 320,000 compounds, 0.096% hits. AID 504775;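 active means mean replicate activation of at least 60% and every replicate at or above 60%; inconclusive means mean or all-replicate condition met, but not both; inactive means mean below 60% and not all replicates reaching 60%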
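Material – SR-BI-overexpressing, LDLR-lacking CHO cells · Medium – BSA-supplemented, HEPES-buffered Ham's F12, pH 7.4 · Doses – single concentration · Times – compound with DiI-HDL co-incubation, 3 h at 37 °C · Measured by – bottom-read fluorescence, 550/595 nm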
Large screens that a line does not name were inactive. Sampled rows, rich in hits. Any-hit rate of the full collection: about 3%.

CC(Oc1ccc(Cl)cc1)C(=O)Nc1ccccc1N1CCOCC1 (configuration not stated)	none (no result: Kir21 inh, DNA FID counter, ANO1 block)
Cc1ccc(S(=O)(=O)n2nccc2-c2c(-c3ccc(Cl)cc3)noc2C)cc1	TMEM16A act -4.9
CCN(CC)CCC(=O)N1C/C(=C/c2ccccc2)C(=O)/C(=C\c2ccccc2)C1	none (no result: Kir21 inh, DNA FID counter, ANO1 block)
COC(=O)c1c(C)oc(C)c1S(=O)(=O)NCc1ccc(Cl)cc1Cl	Kir21 inh -5.1
COc1cc(OC)cc(C(=O)NC(=S)Nc2cc3oc4ccccc4c3cc2OC)c1	SR-BI DiI inh 81
O=C(Oc1ccc(=O)n(-c2ccccc2)n1)c1ccc(Cl)cc1	Kir21 inh -4.34
CCCCCOc1ccc(Br)cc1/C(C)=N/NC1=NCCN1	Kir21 inh -13.8
CCCN(CC(=O)Nc1ccccc1C)C(=O)C1CCN(S(=O)(=O)c2ccccc2C(F)(F)F)CC1	none (no result: DNA FID counter)
CCc1ccc(NC(=O)c2ccc(OC)c([N+](=O)[O-])c2)cc1	SR-BI DiI inh 76
CC(C)C[C@H](N)c1nnc(S(=O)(=O)Cc2cccc(F)c2)o1	Kir21 inh -7.9
O=C(N/N=C/c1ccc[nH]1)c1ccc(COc2cccc3cccnc23)cc1	none
COc1cccc(-c2nc(CS(=O)(=O)CC(=O)N3CCN(C4CCCCC4)CC3)c(C)o2)c1	SR-BI DiI inh 75
COC(=O)c1[nH]c2ccc(C)cc2c1NC(=O)Nc1ccccc1OC	SR-BI DiI inh 80
Cc1noc(C)c1COC(=O)Cc1ccc(Cl)c(Cl)c1	none
O=C(Cn1nc(-c2ccccc2)ccc1=O)Nc1ccc(NC(=O)c2ccccn2)cc1	SR-BI DiI inh 74.7
CCOC(=O)/C(C#N)=C/c1c(OCC)n(CC)c2ccccc12	ANO1 block 100
CN(C)CCCCOc1ccc(Br)cc1Cl	none
C/C=C/c1ccc(OCC(O)CN(C)Cc2ccc(SC)cc2)c(OC)c1 (configuration not stated)	Kir21 inh -11
COC(=O)c1cccc(NC(=O)Nc2ccccc2OC)c1	SR-BI DiI inh 81
CCC1CCCCN1S(=O)(=O)c1ccc(C(=O)N(CCCN(C)C)c2nc3cc4c(cc3s2)OCO4)cc1 (configuration not stated)	DNA FID counter 39
COc1ccc(C(=O)Nc2ccc(N3CCOCC3)cc2)cc1S(=O)(=O)NC1CCCC1	SR-BI DiI inh 76
Cc1ccc(-n2ncc(-c3nn[nH]n3)c2N)cc1	none
COc1ccc(CC(=O)Nc2cc3oc4ccccc4c3cc2OC)cc1	none
CCCCN(C)CCNC(=S)Nc1ccc2nc(N3CCN(CC)CC3)cc(C)c2c1	DNA FID counter 46
Cc1nc(NC(=O)/C=C/c2ccccc2)sc1C(=O)Nc1ccccc1	SR-BI DiI inh 76
CCOCCCNC(=O)CS(=O)(=O)Cc1nc(-c2cccc(OC)c2)oc1C	ANO1 block 25
COc1cc(OC)cc(-c2c(C#Cc3ccsc3)c3cc(-c4ccccc4OC)ccc3n2C)c1	none (no result: Kir21 inh, DNA FID counter, ANO1 block)
Cc1ccc(-c2noc(CCC(=O)NCCN3CCc4ccccc4C3)n2)cc1	Kir21 inh -8.79
Cc1nn(-c2ccc(N3CCCCC3)nn2)c(C)c1CCC(=O)Nc1cc(F)ccc1F	SR-BI DiI inh 72
Cc1sc2ncn(CC(=O)OC(C)C)c(=O)c2c1C	none (no result: Kir21 inh, SR-BI DiI inh, TMEM16A act, ANO1 block, SR-BI DiI-HDL act)
Cc1ccc(C(=O)Nc2cccc(C(=O)N/N=C/c3ccc(F)cc3)c2)cc1	SR-BI DiI inh 75.9
COc1ccccc1CC(=O)Nc1cc2oc3ccccc3c2cc1OC	SR-BI DiI inh 87
O=C(OCC(=O)N1CCc2ccccc21)c1n[nH]c(=O)c2ccccc12	none (no result: Kir21 inh, DNA FID counter, ANO1 block)
C=C(NC(=O)C(=C)NC(=O)c1csc(C2=NC3c4csc(n4)C4NC(=O)c5csc(n5)C([C@@](C)(O)C(C)O)NC(=O)C5CSC(=N5)/C(=C\C)NC(=O)C(C(C)O)NC(=O)c5csc(n5)[C@]3(CC2)NC(=O)C(C)NC(=O)C(=C)NC(=O)C(C)NC(=O)C(C(C)CC)NC2C=Cc3c(C(C)O)cc(nc3C2O)C(=O)OC4C)n1)C(N)=O (some centres not stated)	none (no result: Kir21 inh, SR-BI DiI inh, DNA FID counter, TMEM16A act, SR-BI DiI-HDL act)
O=C1C=CC(=O)N1CCCCCCCCCCN1C(=O)C=CC1=O	none (no result: Kir21 inh, DNA FID counter, ANO1 block)
O=C(Nc1cccnc1)Nc1ccccn1	TMEM16A act -6.4
Cc1ccccc1SCC(=O)NNC(=O)c1ccccc1O	SR-BI DiI inh 79
NC(N)=N/N=C/c1ccc(OCc2ccccc2)cc1	Kir21 inh -11
CC1CN(C2CCN(S(=O)(=O)c3ccc(F)cc3)CC2)CC(C)O1 (configuration not stated)	none

High-throughput results: PubChem, several laboratories
